Measured values taken from ChEMBL document CHEMBL5715960, “Epigenetic Co-Deregulation of EZH2/TET1 is a Senescence-Countering, Actionable Vulnerability in Triple-Negative Breast Cancer” (Theranostics, 2019).
Active and inactive are the calls of the source. The calls are words filed in the database; no cut-off is given here.

What was measured:
MDA-MB-231 [1] = test: Upregulation of TET1 in human MDA-MB-231 cells at 2 uM for 2 days by immunoblot analysis; assay type: functional, cell-based; details: time 2.0 day
MDA-MB-231 [2] = test: Antiproliferative activity against human MDA-MB-231 cells at 0.5 to 2 uM for 2 days by Guava viacount assay; assay type: functional, cell-based; details: dose 0.5-2 µM, time 2.0 day
Procedure, shortened: (§1)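 Cells plated at 2 × 10^4 (24-well) or 1 × 10^5 (12-well), exposed to a range of GSK343 concentrations for 2 days against DMSO solvent control; cell number and viability read by Guava ViaCount flow cytometry, relative to DMSO. Triplicate; mean ± SD.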

MDA-MB-436 [3] = test: Antiproliferative activity against human MDA-MB-436 cells at 0.5 to 2 uM for 2 days by Guava viacount assay; assay type: functional, cell-based; details: dose 0.5-2 µM, time 2.0 day; procedure, shortened: as §1
MDA-MB-453 = test: Antiproliferative activity against human MDA-MB-453 cells at 0.5 to 2 uM for 2 days by Guava viacount assay; assay type: functional, cell-based; details: dose 0.5-2 µM, time 2.0 day; procedure, shortened: as §1
MDA-MB-436 [4] = test: Antiproliferative activity against human MDA-MB-436 cells assessed as increase in cell death at 10 uM for 2 days by Guava viacount assay; assay type: functional, cell-based; details: time 2.0 day; procedure, shortened: as §1
MDA-MB-231 [5] = test: Induction of cell cycle arrest in human MDA-MB-231 cells assessed as accumulation of cells at G1 phase measured at 2 uM by BrdU/PI staining based flow cytometric analysis (reference value: 51.5%); assay type: functional
MDA-MB-436 [6] = test: Antiproliferative activity against human MDA-MB-436 cells assessed as increase in global H3K9me3 expression level by immunoblot analysis; assay type: functional, cell-based
Procedure, shortened: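 Cells exposed to GSK343 at 2 µM (standard level unless stated otherwise), lysed and immunoblotted; α-tubulin and total H3 as loading controls.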

MDA-MB-436 [7] = test: Upregulation of TP53 gene in human MDA-MB-436 cells at 2 uM by qRT-PCR analysis; assay type: functional, cell-based
Procedure, shortened: (§2)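 Relative transcript levels measured by qRT-PCR in cells treated with 2 µM inhibitor, normalised to DMSO-treated control cells. Triplicate experiments unless stated otherwise; mean ± SD reported; unpaired two-tailed Student's t-test at p < 0.05.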

BT-474 [8] = test: Upregulation of TP53 gene in human BT-474 cells at 2 uM by qRT-PCR analysis; assay type: functional, cell-based; procedure, shortened: as §2
BT-474 [9] = test: Effect on human BT-474 cells assessed as increase in TET2 transcription by qRT-PCR analysis; assay type: functional, cell-based
Procedure, shortened: (§3)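 qRT-PCR of TET1, TET2 and TET3 transcripts in breast cancer cells exposed to GSK343 (2 µM unless otherwise indicated), shown relative to DMSO-treated cells. Mean ± SD, triplicate unless stated.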

BT-474 [10] = test: Effect on human BT-474 cells assessed as increase in TET3 transcription by qRT-PCR analysis; assay type: functional, cell-based; procedure, shortened: as §3
MDA-MB-436 [11] = test: Effect on human MDA-MB-436 cells assessed as increase in global 5hmc level by dot analysis; assay type: functional, cell-based
Procedure, shortened: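 Global 5hmC measured by dot blot on genomic DNA from cells given GSK343 or carrying EZH2 knock-down, with DMSO or scrambled shRNA as controls. DNA denatured in 0.1 M NaOH at 99 °C for 5 min, then neutralized with ammonium sulfate pH 7.0. 5 µg spotted, UV-crosslinked, probed with anti-5hmC for 1 h at room temperature, ECL detection, dot intensity quantified. Mean ± SD.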

MDA-MB-231 [12] = test: Effect on […] in human MDA-MB-231 cells assessed as repression in TET1 promoter EZH2 by ChiP-qPCR analysis; assay type: functional, cell-based
Procedure, shortened: (§4)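 Cells treated with GSK343 or DMSO; chromatin immunoprecipitated with anti-EZH2 or anti-H3K27me3 antibody and quantified by qPCR with primers for the TET1 promoter; input as internal control, IgG as negative control.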

MDA-MB-231 [13] = test: Effect on […] in human MDA-MB-231 cells assessed as repression in TET1 promoter H3K27me3 by ChiP-qPCR analysis; assay type: functional, cell-based; procedure, shortened: as §4
MDA-MB-231 [14] = test: Antiproliferative activity in human MDA-MB-231 cells expressing vector assessed as increase in SA-beta-gal positive cells by SA-beta-gal staining analysis (reference value: 6.5+/-4%); assay type: functional
MDA-MB-436 [15] = test: Antiproliferative activity in human MDA-MB-436 cells expressing shTET1 assessed as increase in SA-beta-gal positive cells by SA-beta-gal staining analysis (reference value: 8.2+/-2.4%); assay type: functional
MDA-MB-231 [16] = test: Effect on human MDA-MB-231 cells expressing shTET1 assessed as reduction in cyclinA by immunoblot analysis; assay type: functional, cell-based
MDA-MB-231 [17] = test: Effect on human MDA-MB-231 cells expressing shTET1 assessed as reduction in PCNA by immunoblot analysis; assay type: functional, cell-based
MDA-MB-231 [18] = test: Effect on human MDA-MB-231 cells assessed as increase in TET1 level at 2 uM in presence of adriamycin by immunoblot analysis; assay type: functional, cell-based
Procedure, shortened: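 Immunoblot of MDA-MB-231 and MCF7 lysates after 0.005 µg/ml adriamycin with or without 2 µM GSK343, or DMSO. α-Tubulin and total H3 used as loading controls.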

MDA-MB-436 [19] = test: Induction of apoptosis in human MDA-MB-436 cells assessed as increase in accumulation of cells at G1 phase in presence of adriamycin by BrdU/PI-based cell cycle analysis; assay type: functional
Procedure, shortened: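 Cell cycle by BrdU/PI staining and flow cytometry, giving G1, S and G2 fractions. Cells received 0.005 µg/ml adriamycin with or without 2 µM GSK343, or DMSO. Mean ± SD.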

MDA-MB-231 [20] = test: […] in human MDA-MB-231 cells xenografted in Crl:NU-Foxn1-nu/nu mouse […] administered at 5 mg/kg, ip in presence of adriamycin treated for 21 days by SA-beta-gal staining analysis; assay type: functional, organism-based; details: time 21.0 day
Procedure, shortened: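 SA-β-gal staining of xenograft tumors. Twice-weekly intraperitoneal GSK343 5 mg/kg, adriamycin 1 mg/kg, the combination, or DMSO, started at a tumor volume of about 50 mm3 and continued for 21 days.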

MDA-MB-231 [21] = test: Induction of apoptosis in human MDA-MB-231 cells xenografted in Crl:NU-Foxn1-nu/nu mouse assessed as apoptotic cells in tumor administered at 5 mg/kg, ip in presence of adriamycin treated for 21 days by TUNEL staining analysis; assay type: functional, organism-based; details: time 21.0 day
Procedure, shortened: (§5)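 TUNEL staining of xenograft tumor sections. Dosing started when tumors reached about 50 mm3: twice-weekly intraperitoneal GSK343 5 mg/kg, adriamycin 1 mg/kg, the combination, or DMSO solvent control, for 21 days.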

MDA-MB-436 [22] = test: Antitumor activity against human MDA-MB-436 cells xenografted in Crl:NU-Foxn1-nu/nu mouse assessed as reduction in tumor administered at 5 mg/kg, ip in presence of adriamycin treated for 21 days; assay type: functional, organism-based; details: time 21.0 day
MDA-MB-436 [23] = test: Induction of apoptosis in human MDA-MB-436 cells xenografted in Crl:NU-Foxn1-nu/nu mouse assessed as apoptotic cells in tumor administered at 5 mg/kg, ip in presence of adriamycin treated for 21 days by TUNEL staining analysis; assay type: functional, organism-based; details: time 21.0 day; procedure, shortened: as §5
MDA-MB-231 [24] = test: Effect on human MDA-MB-231 cells assessed as increase in TET1 mRNA level by qRT-PCR analysis
MDA-MB-436 [25] = test: Effect on human MDA-MB-436 cells assessed as increase in TET1 mRNA level by qRT-PCR analysis

CCCc1cc(C)[nH]c(=O)c1CNC(=O)c1cc(-c2ccnc(N3CCN(C)CC3)c2)cc2c1cnn2C(C)C
Activity (MDA-MB-231 [1]): Active | Activity (MDA-MB-231 [2]): Active | Activity (MDA-MB-436 [3]): Active | Activity (MDA-MB-453): Active | Activity (MDA-MB-436 [4]): Active | Activity (MDA-MB-231 [5]): 76.8% | Activity (MDA-MB-436 [6]): Active | Activity (MDA-MB-436 [7]): Active | Activity (BT-474 [8]): inactive | Activity (BT-474 [9]): inactive | Activity (BT-474 [10]): inactive | Activity (MDA-MB-436 [11]): Active | Activity (MDA-MB-231 [12]): Active | Activity (MDA-MB-231 [13]): Active | Activity (MDA-MB-231 [14]): 45.6% | Activity (MDA-MB-436 [15]): 20.3% | Activity (MDA-MB-231 [16]): inactive | Activity (MDA-MB-231 [17]): inactive | Activity (MDA-MB-231 [18]): Active | Activity (MDA-MB-436 [19]): Active | Activity (MDA-MB-231 [20]): Active | Activity (MDA-MB-231 [21]): Active | Activity (MDA-MB-436 [22]): Active | Activity (MDA-MB-436 [23]): Active | Activity (MDA-MB-231 [24]): Active | Activity (MDA-MB-436 [25]): Active
